Bioassay records (PubChem BioAssay)
This is a sample that favours compounds with a hit; in the whole collection about 3.6% have one here.
PERK inhibitor: block of dimerizer-induced PERK translation repression, primary screen, PERK inhibitor project, CHO PERK-DD cells, SEAP luminescence, HTS; inhibition, % at 5.6 µM; 220,000 compounds, 0.17% hits; CHO PERK-DD fusion, SEAP luminescence translation reporter;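 active = inhibition above the mean inhibition of all tested compounds plus 3 SD, set separately per screening campaign, cut at about 2.9% in these data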;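 note: PERK kinase domain activated by AP20187 dimerizer at 100 nM; 0% = DMSO with dimerizer and 100% = rapamycin at 8.4 µM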
Target sequence (Q9NZJ5 whole entry, looked up, the tested form may be a part): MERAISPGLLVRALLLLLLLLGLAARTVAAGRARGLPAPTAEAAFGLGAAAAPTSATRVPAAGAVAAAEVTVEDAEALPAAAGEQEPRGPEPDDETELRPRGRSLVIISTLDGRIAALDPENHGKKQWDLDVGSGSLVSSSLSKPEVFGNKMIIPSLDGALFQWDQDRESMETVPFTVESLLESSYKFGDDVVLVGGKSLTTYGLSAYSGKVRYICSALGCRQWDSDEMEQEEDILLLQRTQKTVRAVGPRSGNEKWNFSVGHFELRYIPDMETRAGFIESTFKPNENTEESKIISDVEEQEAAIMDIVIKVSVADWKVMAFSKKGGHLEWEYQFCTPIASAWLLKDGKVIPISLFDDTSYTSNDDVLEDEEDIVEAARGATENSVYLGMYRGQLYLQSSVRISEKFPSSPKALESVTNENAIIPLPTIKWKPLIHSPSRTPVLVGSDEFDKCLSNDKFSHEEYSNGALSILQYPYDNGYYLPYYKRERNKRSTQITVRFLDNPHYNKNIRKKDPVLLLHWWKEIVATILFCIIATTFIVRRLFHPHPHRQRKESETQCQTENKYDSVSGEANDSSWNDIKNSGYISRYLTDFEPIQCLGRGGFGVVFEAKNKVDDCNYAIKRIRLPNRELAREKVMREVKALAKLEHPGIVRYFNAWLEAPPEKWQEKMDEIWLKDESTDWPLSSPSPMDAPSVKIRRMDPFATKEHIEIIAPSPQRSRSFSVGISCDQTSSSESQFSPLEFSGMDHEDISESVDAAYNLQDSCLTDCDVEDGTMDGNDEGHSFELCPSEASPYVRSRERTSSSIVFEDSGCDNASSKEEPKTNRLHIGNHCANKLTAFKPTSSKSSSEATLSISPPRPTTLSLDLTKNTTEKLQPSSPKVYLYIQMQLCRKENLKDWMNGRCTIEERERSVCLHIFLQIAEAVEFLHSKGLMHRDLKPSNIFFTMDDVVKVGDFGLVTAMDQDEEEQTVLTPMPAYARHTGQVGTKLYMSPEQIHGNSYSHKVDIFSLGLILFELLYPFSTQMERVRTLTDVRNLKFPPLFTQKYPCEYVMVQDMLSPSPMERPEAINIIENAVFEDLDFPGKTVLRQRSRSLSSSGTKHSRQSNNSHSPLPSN
AHR act: AHR activators, primary screen, cell-based, luminescence, luciferase reporter, human; Aryl hydrocarbon receptor (Homo sapiens), P35869; AHR-responsive luciferase reporter cells; activation, % at 5 µM; 320,000 compounds, 2.5% hits; AID 2796, 2010; in the data active = activation above about 47%;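 note: 0% = vehicle wells and 100% = reference agonist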
PolyA inh: polyadenylation inhibitors in yeast reporter cells, primary screen, luminescence, S. cerevisiae; S. cerevisiae SKY197-pL101 polyadenylation reporter, beta-gal luminescence; efflux-impaired pdr1/pdr3 knockout yeast; score 100 = 6 SD above DMSO; activity score, % at 12 µM; 300,000 compounds, 0.02% hits; AID 1875, 2009;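 active = lowest replicate activity score at least 50, where 100 means six control SD above control mean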;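 note: yeast exposed to compound for 9 h at 30 °C; higher score means more reporter readthrough which indicates perturbed polyadenylation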
STAT3 activator: IL-6 driven STAT3 reporter potentiators, primary screen, U3A cells, luciferase, luminescence, MLSCN library; IL-6 STAT3-luciferase reporter; 100% = signal with IL-6 EC80 alone; activation (% of control), % at 5.6 µM; 190,000 compounds, 0.91% hits; AID 871, 2007;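 active = activation above the screen-wide mean of compound activation plus 3 SD, cut at about 130% in these data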;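 note: 0% = background luminescence of wells with medium and substrate only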
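System – human U3A cells carrying STAT3-luciferase construct · Probe or stimulus – Interleukin-6, 33 ng/mL · Schedule – compound 1 h, then IL-6 6 h at 37 °C · Signal – luminescence from STAT3-driven luciferase reporter · Evaluation – percent of IL-6-only median luminescence · Benchmarks – IL-6-only high control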
Hsp70 act: Hsp70 transcriptional activators, primary screen, cell-based, HeLa, Hsp70 promoter luciferase, luminescence, 10 µM; activation, % at 10 µM; AID 1203, 2008; HeLa Hsp70 promoter luciferase reporter; scaled: vehicle 0, proteasome-inhibitor control 100%; 200,000 compounds, 0.04% hits;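 active = activation above the mean across all tested compounds plus 3 SD, cutoff set per campaign, cut at about 5.5% in these data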;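 note: 100% = MG132 at 30 µM as the positive control and 0% = DMSO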
HSF1 inhib: HSF1 inhibitors in luciferase reporter cells, primary screen, cell-based, NIH3T3, luminescence | 300,000 compounds, 0.77% hits | NIH3T3-HGL HSE-luciferase, MG132-induced, luminescence 8 h; hits give low values | activity change, negative = inhibition, % at 7.5 µM (by protocol);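 active = more than half of replicate wells show activity change below -50%, luminescence cut by over half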;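 note: luciferase reports HSF-1 transcriptional activity via heat shock element; 0% = median of DMSO wells and -100% = zero luminescence signal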
AHR act confirm: AHR activators, confirmation, cell-based, luminescence, luciferase reporter, human | shares compounds with AHR act | human cells, AHR-responsive luciferase reporter | activation, % at 9 µM | 2,300 compounds, 87% hits | AID 2845, 2010; in the data active = activation above about 49%;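 note: HepG2 hepatoma cells carrying a DRE-driven firefly luciferase reporter; 0% = vehicle wells and 100% = reference agonist wells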
PXR counter: human PXR activators, counter-screen for AHR activator project, cell-based, luciferase luminescence | cell-based PXR reporter | shares compounds with AHR act | AID 434939, 2010 | activation, % at 11.6 µM | 2,300 compounds, 88% hits; in the data active = activation above about 11%;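 note: human hepatoma DPX-2 cells expressing full-length human PXR; 0% = DMSO and 100% = reference agonist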
Active calls of the source: *; / = no result shown.

SMILES	PERK inhibitor	AHR act	PolyA inh	STAT3 activator	Hsp70 act	HSF1 inhib	AHR act confirm	PXR counter
CC[n+]1c(/C=C/Nc2ccccc2)oc2ccc(OC)cc21	0	17	-9	88	0	4	/	/
C=CCn1c(=O)c2ccccc2n2c(SCC(=O)O)nnc12	/	0	-1	/	/	-4	/	/
O=C(NNc1c2ccccc2nc2ccccc12)c1ccc(O)cc1O	0	4	4	94	0	21	/	/
COc1ccc(NC(=O)CSc2ccc3nnc(-c4cccnc4)n3n2)cc1OC	/	4	0	/	/	-8	/	/
CC(C)n1cnc2cc(NCc3nc4ccccc4n3C)ccc21	-1	91*	1	107	0	10	86*	128*
CCCCCC(=O)Nc1nc(C)c(-c2csc(Nc3ccccc3OC)n2)s1	-1	85*	0	104	0	-1	96*	50*
Cc1cc(C(=O)NC2CCCN(Cc3ccccc3F)C2)n[nH]1 (stereo unspecified)	/	1	-15	/	/	-6	/	/
O=C(Nc1cccc(Cl)c1)N1CCCC1	0	2	14	100	0	-6	/	/
O=C(CSc1nc2ccccc2c2nc3ccccc3n12)NCc1ccco1	-1	80*	-1	93	0	45	50*	48*
Cc1ccc(S(=O)(=O)NCCC(=O)OCC(=O)NC(=O)c2cccn2C)cc1	1	5	-14	/	/	-3	/	/
COc1ccccc1Nc1nc(NCCO)nc(N)c1[N+](=O)[O-]	0	97*	5	/	/	-7	128*	/
CC(=O)N(c1ccc(Cl)cc1)c1nc(C)cc(C)c1C#N	0	102*	-26	103	0	2	112*	110*
Cc1cc(C)nc(/N=C(\N)Nc2ccc(C)c([N+](=O)[O-])c2)n1	-1	122*	-11	88	0	8	84*	68*
CCn1cnc2cc(NCc3nc4ccccc4n3C)ccc21	-2	93*	8	86	0	-40	65*	83*
CCOc1ccc2nc(NCCNC(=O)Nc3ccccc3)c(C#N)cc2c1	0	17	17	99	0	-3	/	/
Cc1nnc(SC(C)C(=O)Nc2ccc(Cl)cc2Cl)[nH]c1=O (stereo unspecified)	/	-1	/	/	/	/	/	/
CC(CCc1ccccc1)NC(=O)CC(C)c1ccccc1 (stereo unspecified)	/	-1	-6	/	/	-4	/	/
C#Cc1ccc(C(=O)Nc2cc(C(N)=O)ccc2N2CCOCC2)cc1	0	80*	17	104	0	1	72*	12*
Cn1c(SCC(=O)N/N=C/C=C/c2ccccc2[N+](=O)[O-])nc2ccccc21	0	117*	-5	98	0	-5	56*	75*
N#C/C(=N\Nc1ccc([N+](=O)[O-])cc1)C(=N)N1CCOCC1	2	8	-1	/	/	10	/	/
CCCCCCC(C)n1[nH]c(=O)c2c(C)cc(C)nc21 (stereo unspecified)	1	1	2	/	/	18	/	/
Cc1cccc(-n2cc(-c3ccc([N+](=O)[O-])cc3)[nH]c2=S)c1	1	25	0	100	0	28	/	/
CCSc1nccc(-c2nn(-c3ccc(C)cc3)ccc2=O)n1	-1	21	-1	102	1	-4	/	/
COc1cc(NC(=O)C/C(C)=N/NC(=O)C(OC)c2ccccc2)c(OC)cc1Cl (stereo unspecified)	0	105*	0	104	0	4	24	10
CCN(CC)C(=O)c1sc(NC(=O)c2c(OC)cccc2OC)c(C#N)c1C	1	132*	11	96	0	-4	92*	173*
SMILES	PERK inhibitor	AHR act	PolyA inh	STAT3 activator	Hsp70 act	HSF1 inhib	AHR act confirm	PXR counter
Cc1nc(NC2=NCN(CCCN3CCOCC3)CN2)nc2c(C)cccc12	1	125*	/	183*	0	/	74*	/
O=C(NCc1ccncc1)Nc1cc(Cl)ccc1Cl	0	97*	-10	95	0	-10	63*	26*
COc1ccc(-c2nc(C(N)=O)c3[nH]c(=O)n(-c4cccc(C)c4)c3n2)c(OC)c1	-1	98*	-3	101	0	0	67*	20*
Cc1cccc2c1-c1sc(C(=O)Nc3nccs3)cc1CO2	0	149*	2	85	0	30	110*	22*
COc1cc(OC)cc(-c2nnc(SCC(=O)N3CCCCC3)o2)c1	-1	83*	9	101	0	5	35	72*
COc1cccc(C(=O)Nc2ccc3[nH]ncc3c2)c1OC	/	92*	13	/	/	12	68*	12*
NC(=O)c1ccc2c(c1)S(=O)(=O)c1ccccc1C2=O	2	8	2	/	/	5	/	/
O=C(Nc1nc2c(Br)cccc2s1)C1CC1	/	132*	-12	/	/	6	97*	18*
COc1ccc(S(=O)(=O)N(CCc2ccccc2)CC(=O)N/N=C/c2ccc3c(c2)OCO3)cc1	0	1	5	94	0	0	/	/
CCCCN(C(=O)CCCc1nc2ccccc2c(=O)[nH]1)c1c(N)n(CC(C)C)c(=O)[nH]c1=O	/	1	/	/	/	/	/	/
Cc1c(C(=O)Nc2ccc(Br)cc2)cnn1C	1	120*	-8	116	0	5	136*	23*
CC(=O)Nc1ccc(S(=O)(=O)N2CCN(C(=O)c3ncoc3-c3ccccc3C)CC2)cc1	/	-2	-6	/	/	3	/	/
N#C/C(=C\c1ccc(Sc2ccccc2)o1)c1nc2ccccc2[nH]1	1	145*	-9	109	0	35	122*	151*
CCC(C)(C)NC(=O)CN(C(=O)CNS(=O)(=O)c1ccc(F)cc1)c1ccc2c(c1)OCCO2	/	-3	-15	/	/	-5	/	/
CCN(C[C@H]1N[C@@](CC)(C(=O)OC)[C@H]2C(=O)N(Cc3ccccc3)C(=O)[C@@H]12)S(=O)(=O)c1ccc(F)cc1	/	1	/	/	/	/	/	/
Cc1ccc(NC(=S)c2nc3ccccc3[nH]2)c(C)c1	-1	94*	-35	87	0	26	84*	/
COc1cc(C(=O)OCC(=O)Nc2cc(-c3cc(C)c(C)cc3C)nn2-c2ccccc2)cc(OC)c1OC	2	39	-4	104	0	13	/	/
